Here are results for 12 compounds from ChEMBL document CHEMBL4715754, “Slowing down fat digestion and absorption by an oxadiazolone inhibitor targeting selectively gastric lipolysis” (2016).

Test [1] has as its target T1, Pancreatic triacylglycerol lipase (Homo sapiens) (UniProt P16233).
T1 sequence (whole entry): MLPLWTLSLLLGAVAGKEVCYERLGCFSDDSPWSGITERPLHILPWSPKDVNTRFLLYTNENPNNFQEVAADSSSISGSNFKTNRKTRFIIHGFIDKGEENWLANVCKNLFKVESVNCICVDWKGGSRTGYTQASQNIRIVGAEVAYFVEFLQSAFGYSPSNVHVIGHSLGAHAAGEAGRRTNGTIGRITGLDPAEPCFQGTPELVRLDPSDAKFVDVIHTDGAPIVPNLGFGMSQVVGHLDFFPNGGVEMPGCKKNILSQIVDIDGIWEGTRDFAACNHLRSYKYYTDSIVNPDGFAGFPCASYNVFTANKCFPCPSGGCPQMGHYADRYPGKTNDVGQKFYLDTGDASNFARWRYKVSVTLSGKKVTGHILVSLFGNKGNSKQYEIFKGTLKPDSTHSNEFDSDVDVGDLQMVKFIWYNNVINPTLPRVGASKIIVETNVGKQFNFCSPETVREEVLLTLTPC
Description: Inhibition of human pancreatic lipase at 400:1 molar excess compound concentration preincubated for 30 mins at 25 degreeC relative to control. Summed up: (§1)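 Pancreatic lipase from human pancreatic juice (54 µg/mL HPL stock) or porcine pancreatic extract (32 µg/mL PPL stock) was held in 10 mM MES pH 7.0, 150 mM NaCl. It was pre-incubated with inhibitor from DMSO stock for 30 min at 25 °C with 4 mM NaTDC at varied molar excess. Residual activity was read by pH-stat on tributyrin at 37 °C, pH 8.0, with 2 mM CaCl₂ and 4 mM NaTDC. x_I50 was taken from residual activity; DMSO-only controls were run.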

The target in test [2] is T2, Pancreatic triacylglycerol lipase (Sus scrofa) (UniProt P00591).
T2 sequence (whole entry): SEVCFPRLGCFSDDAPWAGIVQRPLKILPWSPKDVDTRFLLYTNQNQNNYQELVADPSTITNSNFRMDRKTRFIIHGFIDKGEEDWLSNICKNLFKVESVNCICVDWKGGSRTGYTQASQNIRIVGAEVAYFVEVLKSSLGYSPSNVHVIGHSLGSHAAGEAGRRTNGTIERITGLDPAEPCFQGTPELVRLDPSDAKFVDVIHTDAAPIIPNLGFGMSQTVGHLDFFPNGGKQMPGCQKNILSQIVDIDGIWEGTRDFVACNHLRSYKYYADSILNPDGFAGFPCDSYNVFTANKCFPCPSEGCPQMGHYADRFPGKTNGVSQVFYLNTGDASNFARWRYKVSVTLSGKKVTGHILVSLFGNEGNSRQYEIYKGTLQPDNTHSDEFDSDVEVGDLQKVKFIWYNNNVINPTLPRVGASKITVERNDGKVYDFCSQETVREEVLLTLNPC
Description: Inhibition of porcine pancreatic lipase at 400:1 molar excess compound concentration preincubated for 30 mins at 25 degreeC relative to control. An outline of the steps: as §1

Test [3] concerns the target T1, Pancreatic triacylglycerol lipase (Homo sapiens). The experiment in a line: Inhibition of human pancreatic lipase preincubated for 30 mins at 25 degreeC. Summed up:
as §1

The target of test [4] is T2, Pancreatic triacylglycerol lipase (Sus scrofa). Description: Inhibition of porcine pancreatic lipase at 400:1 molar excess compound concentration preincubated for 120 mins at 25 degreeC.
Test [5] has as its target T1, Pancreatic triacylglycerol lipase (Homo sapiens). The experiment in a line: Inhibition of human pancreatic lipase at 400:1 molar excess compound concentration preincubated for 120 mins at 25 degreeC.
For test [6], the target named is T3, Gastric triacylglycerol lipase (Canis lupus familiaris) (UniProt P80035).
T3 sequence (whole entry): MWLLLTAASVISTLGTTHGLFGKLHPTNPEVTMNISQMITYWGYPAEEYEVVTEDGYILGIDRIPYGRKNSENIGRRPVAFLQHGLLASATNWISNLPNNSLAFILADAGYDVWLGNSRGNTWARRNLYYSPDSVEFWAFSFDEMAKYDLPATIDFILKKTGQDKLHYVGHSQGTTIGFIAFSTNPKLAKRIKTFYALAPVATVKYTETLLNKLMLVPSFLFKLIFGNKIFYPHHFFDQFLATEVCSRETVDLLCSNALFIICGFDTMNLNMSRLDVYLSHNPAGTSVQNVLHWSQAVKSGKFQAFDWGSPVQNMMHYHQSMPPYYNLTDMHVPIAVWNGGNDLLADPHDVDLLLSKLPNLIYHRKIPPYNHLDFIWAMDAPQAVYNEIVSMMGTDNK
Description: Inhibition of recombinant dog gastric lipase at 4:1 molar excess compound concentration preincubated for 30 mins at 25 degreeC relative to control.

Test [7] has as its target T4, Pancreatic lipase-related protein 2 (Cavia porcellus) (UniProt P81139).
T4 sequence (whole entry): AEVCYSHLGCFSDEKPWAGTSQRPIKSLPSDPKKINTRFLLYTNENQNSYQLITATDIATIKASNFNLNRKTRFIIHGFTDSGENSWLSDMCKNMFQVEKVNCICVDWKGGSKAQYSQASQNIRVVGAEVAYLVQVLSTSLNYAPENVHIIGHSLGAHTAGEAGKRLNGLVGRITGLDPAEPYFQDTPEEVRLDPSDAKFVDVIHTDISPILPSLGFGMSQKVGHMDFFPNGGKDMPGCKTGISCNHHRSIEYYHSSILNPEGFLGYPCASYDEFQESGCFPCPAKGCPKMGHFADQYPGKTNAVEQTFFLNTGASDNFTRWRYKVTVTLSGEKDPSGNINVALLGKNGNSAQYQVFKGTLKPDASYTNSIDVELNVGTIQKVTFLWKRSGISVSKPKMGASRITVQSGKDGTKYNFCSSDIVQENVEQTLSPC
The experiment in a line: Inhibition of recombinant guinea pig PL-RP2 expressed in Aspergillus oryzae at 4:1 molar excess compound concentration preincubated for 30 mins at 25 degreeC relative to control.

Test [8] deals with T4, Pancreatic lipase-related protein 2 (Cavia porcellus). Description: Inhibition of recombinant guinea pig PL-RP2 expressed in Aspergillus oryzae preincubated for 30 mins at 25 degreeC.
The target of test [9] is T3, Gastric triacylglycerol lipase (Canis lupus familiaris). Description: Inhibition of recombinant dog gastric lipase preincubated for 30 mins at 25 degreeC.
The target of test [10] is T4, Pancreatic lipase-related protein 2 (Cavia porcellus). The experiment in a line: Inhibition of recombinant guinea pig PL-RP2 expressed in Aspergillus oryzae at 20:1 molar excess compound concentration preincubated for 30 mins at 25 degreeC relative to control.
In test [11] the target is T2, Pancreatic triacylglycerol lipase (Sus scrofa). Description: Inhibition of porcine pancreatic lipase preincubated for 30 mins at 25 degreeC. An outline of the steps: as §1
Test [12] concerns the target T3, Gastric triacylglycerol lipase (Canis lupus familiaris). The experiment in a line: Inhibition of recombinant dog gastric lipase at 20:1 molar excess compound concentration preincubated for 30 mins at 25 degreeC relative to control.

Calls of active or inactive are those of the source. The calls are words filed in the database; no cut-off is given here.

Broadly, the inhibition is the relative decrease from the control value, in per cent. Turning to `COc1nn(-c2ccccc2)c(=O)o1`, the results for the inhibition in test [1] and in [2] were 25.6% and 90.6%, respectively. The same compound displayed an XI50 in test [3] of over 400 molar excess.
The compound `COc1nn(-c2cccc(Oc3ccccc3)c2)c(=O)o1` displayed an inhibition in test [1] of 49.1%. Also, the inhibition result in test [4] and in test [5] was “inactive” in each case.
`CCCCOc1nn(-c2cccc(Oc3ccccc3)c2)c(=O)o1`: the inhibition in test [6] is 41.5%; in test [1] it was 19.1%; in test [7] it was 42.4%; in test [2], 19.7%; in test [10], 43.8%; in test [12], 77.5%. Further, the XI50 in test [8] is over 40 molar excess; in test [9] it was 5.33 molar excess; in [11], over 400 molar excess; in [3] it was over 400 molar excess.
Regarding `COc1nn(-c2ccc(Oc3ccccc3)cc2)c(=O)o1`, the inhibition in [1] came out at 4%. In test [11], this compound registered an XI50 of over 400 molar excess.
`CCCCCCCCCCOc1nn(-c2cccc(Oc3ccccc3)c2)c(=O)o1`: the inhibition in test [6] amounted to 14.6%; in test [1], 20.1%; in test [7] it was 56.4%; in [2], 32.5%; in test [10] it was 57.4%; in test [12], 37.7%. For the same compound, the XI50 in test [8] was 2.72 molar excess; in test [9], over 100 molar excess; in [11], over 400 molar excess; in [3] it was over 400 molar excess.
As to `COCCOc1nn(-c2cccc(Oc3ccccc3)c2)c(=O)o1`, the inhibition in [6] came to 18.1%; in test [1], 20%; in test [7], 60.3%; in [2] it was 15.5%; in test [10], 67.8%; in [12], 69.1%. Besides, the XI50 in test [8] was 1.7 molar excess; in test [9], 11.8 molar excess; in [11] it was over 400 molar excess; in test [3], over 400 molar excess.
`CCCCCCCCCCCCOc1nn(-c2cccc(Oc3ccccc3)c2)c(=O)o1`: the inhibition in test [6] turned out to be 44.1%; in test [1], 29.1%; in [7], 53.1%; in test [2], 27.9%; in test [10], 54.4%; in [12], 68.2%. The XI50 is 1.17 molar excess in test [8], 4.57 molar excess in test [9], over 400 molar excess in test [11] and over 400 molar excess in test [3].
In the case of `CC(C)COc1nn(-c2cccc(Oc3ccccc3)c2)c(=O)o1`, the inhibition in test [6] worked out at 35.2%; in test [1], 21.2%; in test [7], 73.6%; in test [2] it was 20.6%; in test [10], 76%; in test [12], 69.6%. Also, the XI50 was 0.52 molar excess in test [8], 5.51 molar excess in test [9], over 400 molar excess in [11] and over 400 molar excess in test [3].
As to `CCOc1nn(-c2cccc(Oc3ccccc3)c2)c(=O)o1`, the inhibition in test [6] came out at 33.6%; in [1] it was 18.8%; in [7], 27.4%; in [2], 19%; in [10], 27.7%; in test [12], 83%. Besides, the XI50 was over 40 molar excess in test [8], 6.08 molar excess in test [9], over 400 molar excess in test [11] and over 400 molar excess in test [3].
Consider `CCCCCCCCOc1nn(-c2cccc(Oc3ccccc3)c2)c(=O)o1`, for which the inhibition in [6] turned out to be 53.9%; in [1], 25.7%; in test [7], 62.3%; in test [2] it was 19.9%; in test [10], 63%; in test [12] it was 70.5%. Further, the XI50 in test [8] is 1.47 molar excess; in test [9], 3.99 molar excess; in test [11] it was over 400 molar excess; in [3] it was over 400 molar excess.
`CCCCCCOc1nn(-c2cccc(Oc3ccccc3)c2)c(=O)o1`: the inhibition in [6] came out at 43.5%; in test [1], 17.1%; in test [7], 90.7%; in test [2], 27.2%; in [10], 91.3%; in test [12] it was 65.9%. Also, the XI50 is 1.09 molar excess in test [8], 4.92 molar excess in test [9], over 400 molar excess in [11] and over 400 molar excess in [3].
With `CCCCC(CC)COc1nn(-c2cccc(Oc3ccccc3)c2)c(=O)o1` (stereo not drawn), the inhibition was 21.6% in test [6]; 22.4% in test [1]; 47.9% in test [7]; 18.9% in test [2]; 54.8% in test [10]; 27.6% in test [12]. Also, the XI50 in test [8] was 2.8 molar excess; in test [9] it was over 100 molar excess; in [11], over 400 molar excess; in test [3], over 400 molar excess.
